Laboratory results: ChEMBL document CHEMBL1134510, “Adenosine analogues as selective inhibitors of glyceraldehyde-3-phosphate dehydrogenase of Trypanosomatidae via structure-based drug design” (J Med Chem, 2001)

Key:
[1] = Inhibitory activity against Leishmania mexicana GAPDH; Inactive at 50 uM
[2] = In vitro inhibition of rabbit muscle GAPDH.; set-up: species or system Oryctolagus cuniculus
How it was run: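 Spectrophotometric assay at 23 °C in 0.10 M triethanolamine/HCl, pH 7.5. Enzyme starts the reaction and inhibitors are in 5% DMSO-d₆. Initial rates over 0–2 min are compared with control. IC50 comes from ≥5 concentrations, or is extrapolated from ≥3 concentrations when above 50 µM.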

Trypanosoma brucei = assay: Effective concentration required to block the growth of bloodstream Trypanosoma brucei; type: functional; conditions: read-out: ED50 (the source's name)
How it was run: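 Bloodstream-form strain 427 trypomastigotes grown in HMI-9 with 10% fetal bovine serum, penicillin and streptomycin at 37 °C, 5% CO2. Inoculum 5 × 10³ parasites per well, drug given in serial dilutions, triplicate wells. Growth read at 48 h with Alamar Blue, checked against hemacytometer counts. Assay run twice.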

IC50 [1]	IC50 [2] [nM]	EC50 (Trypanosoma brucei) [nM]	Compound
Not Active	–	–	COc1cccc(C(=O)N[C@@H]2[C@H](O)[C@@H](CO)O[C@H]2n2cnc3c(NCc4c(OC)ccc5ccccc45)ncnc32)c1
Not Active	–	–	COc1ccccc1C(=O)N[C@@H]1[C@H](O)[C@@H](CO)O[C@H]1n1cnc2c(NCc3cccc4ccccc34)ncnc21
Not Active	–	–	CC(=O)Oc1ccccc1C(=O)N[C@@H]1[C@H](O)[C@@H](CO)O[C@H]1n1cnc2c(NCc3cccc4ccccc34)ncnc21
Not Active	–	–	COc1cccc(C(=O)N[C@@H]2[C@H](O)[C@@H](CO)O[C@H]2n2cnc3c(NCc4cccc5ccccc45)ncnc32)c1O
–	> 50000	6	N=C(N)c1ccc(OCCCCCOc2ccc(C(=N)N)cc2)cc1 [PENTAMIDINE]
